Bioassay records: PubChem BioAssay, Broad Institute
E-sel inducer: E-selectin induction on HUVECs. activation, % at 7.58 µM. AID 686992. HUVEC E-selectin immunofluorescence imaging; normalized: neutral wells 0, TNF-alpha wells 100. 260,000 tested, 0.37% active;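 active = mean E-selectin-positive cell signal at least 10% of the positive control, reached in at least 60% of replicates, without over 20% cell loss; inconclusive = no rule given, readout overlaps actives, possibly toxicity-flagged; inactive = the rest, including those meeting only one limit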
Target sequence (P16581 whole entry, looked up): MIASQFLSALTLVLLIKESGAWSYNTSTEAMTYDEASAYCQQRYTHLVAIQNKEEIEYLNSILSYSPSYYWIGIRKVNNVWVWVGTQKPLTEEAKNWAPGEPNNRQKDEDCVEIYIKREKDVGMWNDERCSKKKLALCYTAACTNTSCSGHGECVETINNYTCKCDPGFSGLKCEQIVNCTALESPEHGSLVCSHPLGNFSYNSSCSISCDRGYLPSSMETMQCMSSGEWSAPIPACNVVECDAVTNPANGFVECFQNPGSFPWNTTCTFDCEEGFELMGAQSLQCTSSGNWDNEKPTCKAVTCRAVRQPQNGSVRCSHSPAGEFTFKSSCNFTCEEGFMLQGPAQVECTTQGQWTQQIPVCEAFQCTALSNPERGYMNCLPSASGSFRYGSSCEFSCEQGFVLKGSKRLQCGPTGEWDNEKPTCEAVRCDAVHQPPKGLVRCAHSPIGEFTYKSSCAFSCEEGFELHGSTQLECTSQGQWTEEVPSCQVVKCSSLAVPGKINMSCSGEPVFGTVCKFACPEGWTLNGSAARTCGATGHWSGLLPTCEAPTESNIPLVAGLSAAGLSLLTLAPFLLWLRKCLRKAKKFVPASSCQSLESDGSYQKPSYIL
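System: HUVEC / Compound: single concentration / Signal: immunofluorescence imaging / Read-out: percent E-selectin-positive cells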
LGR2 antag: blocks bursicon-induced cAMP signaling via Drosophila LGR2 | inhibition, % at 9.99 µM | AID 720647 | 380,000 tested, 0.35% active | HEK293 LGR2, CRE-luciferase, bursicon-stimulated, 4 h;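 active = drop in luminescence signal, shown as inhibition above about 50% in the replicate tests, limit read from the data, passing the limit was not always enough; inconclusive = probably only some replicates passing the limit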;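 note: agonist challenge used bursicon conditioned medium at about half maximal strength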
EWS-Fli inh: EWS/Fli transcriptional activity inhibition; 350,000 tested, 0.67% active; AID 651661; inhibition, % at 12.6 µM; A673 NR0B1-luciferase reporter, viability-normalised;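 active = mean inhibition of at least 50% after viability correction, with every replicate also passing that limit; inconclusive = mean reaches 50% but only one of two replicates passes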;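 note: firefly luciferase signal divided by Alamar Blue viability fluorescence both relative to DMSO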
Ecoli rRNA inh: inhibitors of bacterial rRNA selective over humanized ribosomes | E. coli WT GFP vs humanized-ribosome RFP mutants, fluorescence, 24 h; stronger effect = lower value; DMSO median 0, no signal -100 | GFP signal change (wild-type ribosome), % (concentration not given with the values) | 350,000 tested, 1.6% active;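 active = significant combined selectivity score with lowered wild-type GFP, culture density cut under 30%, mutant RFP and density less affected; inactive = any of these conditions unmet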
Each line names hits and unclear results; the compound was inactive in the other large screens. Compounds with a hit are over-represented: about 2.4% of the library has one in this group of screens.

CCn1nc(C)cc1-c1nnc(Sc2ncc([N+](=O)[O-])s2)n1C	EWS-Fli inh 69
CC(=O)C1CCC2C3CC=C4CC(SC(=N)N)CCC4(C)C3CCC12C (stereo not given)	LGR2 antag 90
O=C(C[C@H]1CC[C@@H]2[C@H](COC[C@@H](O)CN2S(=O)(=O)c2cccc(Cl)c2)O1)NC1CCCC1	none
CC(=O)N1CC(=O)N2[C@@H](CO)[C@H](c3ccc(-c4ccccc4)cc3)[C@@H]2C1	none (no result: E-sel inducer, LGR2 antag, EWS-Fli inh)
O=C(NCC[C@H]1CC[C@H](NC(=O)C2CCCCC2)[C@@H](CO)O1)c1ccc(F)cc1	none
Cc1ccc(S(=O)(=O)N2CCCc3ccccc32)cc1	none (no result: E-sel inducer)
CCCC(=O)NC(=S)Nc1cccc(NC(=O)c2ccccc2)c1	none (no result: E-sel inducer)
CCc1nc2ccc(C(=O)N3CCN(c4ccc([N+](=O)[O-])cc4)CC3)cc2nc1CC	Ecoli rRNA inh -23 (no result: E-sel inducer, EWS-Fli inh)
C[C@@H]1COCn2nncc2CC[C@@H](Cc2ccc(Cl)cc2)C(=O)N1	none (no result: E-sel inducer, LGR2 antag, EWS-Fli inh)
N#Cc1c(N)nc(SCc2ccccc2)c(C#N)c1-c1ccco1	Ecoli rRNA inh -43 (no result: E-sel inducer)
COc1cccc(CN2CC3(C2)CN(C(=O)C2CC2)[C@H](CO)c2c3c3ccc(OC)cc3n2C)c1	none
CN(C)c1ccc(C=c2c3ccccc3n3c2cc(-c2ccc(Cl)cc2)[n+]3C)cc1	E-sel inducer 122
CCOc1ccc(NC(=S)NCc2ccco2)cc1	Ecoli rRNA inh -18.7 (no result: E-sel inducer)
CC12CCC(C(=O)N3CCC(Cc4ccccc4)CC3)(C(=O)C1=O)C2(C)C (stereo not given)	Ecoli rRNA inh -23 (no result: E-sel inducer)
Cc1cccc(-c2ccc3[nH]c4c(c3c2)CCN2C[C@@H]([C@H](C)O)[C@@H](N(C)C(=O)Nc3ccc(F)cc3)C[C@@H]42)c1	Ecoli rRNA inh -21.8
COC(=O)c1[nH]c2ccccc2c1NC(=O)CN1CCN(C/C=C/c2ccccc2)CC1	none (no result: E-sel inducer, EWS-Fli inh)
C[C@@H]1CN([C@H](C)CO)C(=O)c2cccc(NS(=O)(=O)c3cccs3)c2O[C@H]1CN(C)S(=O)(=O)c1ccc(Cl)cc1	none
C[C@@H]1CCCCO[C@@H](CN(C)C(=O)C2CCCCC2)[C@H](C)CN([C@H](C)CO)C(=O)c2cc(NC(=O)c3ccncc3)ccc2O1	none
O=C(Nc1cccnc1Cl)c1cc2c(s1)-c1ccccc1OC2	none (no result: E-sel inducer, EWS-Fli inh)
C[C@@H]1CCCCO[C@@H](CN(C)S(=O)(=O)c2ccc(F)cc2)[C@H](C)CN([C@H](C)CO)C(=O)c2cc(NS(=O)(=O)c3ccccc3)ccc2O1	none
O=C(COc1ccc(Cl)cc1Cl)NC(=S)N1CCCc2ccccc21	Ecoli rRNA inh -25.8 (no result: E-sel inducer)
COc1ccc(CN(C)Cc2c(O)ccc3cc(Br)ccc23)cc1OC	Ecoli rRNA inh -23.2 (no result: E-sel inducer)
O=C1NC[C@H](CCCCN2C[C@H](Cc3ccc(O)cc3)N(CCC3CCCCC3)C(=O)C2=O)N(CCc2ccc(O)cc2)C1=O	Ecoli rRNA inh -24.6 (no result: E-sel inducer)
CCCNC(=O)Nc1ccc2c(c1)OC[C@@H](C)N(C(=O)CC)C[C@@H](C)[C@H](OC)CN(C)C2=O	none
CC1CN(C(=O)COC(=O)c2cccc(S(=O)(=O)N3CCc4ccccc43)c2)CC(C)O1 (stereo not given)	none
CC(C)NC(=O)N(C)C[C@@H]1Oc2cc(-c3cncnc3)ccc2S(=O)(=O)N([C@H](C)CO)C[C@H]1C	none
CCC1CN(C(=O)NCc2ccccc2)c2ccccc2O1 (stereo not given)	Ecoli rRNA inh -22
O=C(O)c1ccc(N/N=C/C=C/c2ccc([N+](=O)[O-])o2)cc1	Ecoli rRNA inh -31.8
CC1(C(=O)NCc2cccc(Cl)c2)Cc2c(-c3ccccc3)ccnc2O1 (stereo not given)	none
O=C(CN1CCC(n2nnc3cc(F)ccc32)CC1)N1CCc2ccccc2C1	Ecoli rRNA inh -23.1 (no result: E-sel inducer)
CC(C)c1nnc(NC(=O)c2nc(S(=O)(=O)Cc3ccc(F)cc3)ncc2Cl)s1	none (no result: E-sel inducer, EWS-Fli inh)
Cc1csc(NC(=O)c2ccc(N3CCCC3=O)cc2)n1	LGR2 antag 90 (no result: E-sel inducer)
CCCNC(=O)N1CCC2(CC1)CN(C(=O)COC)[C@@H](CO)c1c2c2ccc(OC)cc2n1C	none
C[C@@H]1CCCCO[C@H](CN(C)C(=O)Nc2cccc3ccccc23)[C@H](C)CN([C@@H](C)CO)C(=O)c2cc(NC(=O)Nc3cccc4ccccc34)ccc2O1	none
Cc1ccc(C(=O)Nc2ccc3c(c2)OCCO3)c(C)c1	LGR2 antag 92.8, EWS-Fli inh 79.0 (no result: E-sel inducer)
CN1[C@@H]2Cn3c(ccc(-c4ccccc4)c3=O)[C@H]1[C@@H](C(=O)NCCc1ccccc1)[C@@H]2CO	none
Cc1ccccc1S(=O)(=O)NCC[C@@H]1CC[C@@H](NC(=O)C2CC2)[C@@H](CO)O1	none
Cc1ccc(-c2nnc(NCc3nc4ccccc4[nH]3)c3ccccc23)cc1S(=O)(=O)N(C)C	LGR2 antag 58 (no result: E-sel inducer)
CCCn1nc(NS(=O)(=O)c2ccccc2[N+](=O)[O-])c2cc3ccccc3nc21	Ecoli rRNA inh -20.9 (no result: E-sel inducer)
Cc1ccccc1NC(=O)C1CCN(S(=O)(=O)c2cccs2)CC1	none
